A short description of the data set: Toxicity liver stage against HepG2, at 10uM. It counts as cell-based. Set-up: test concentration 10 uM, cell line HepG2-A16-CD81EGFP. The note with it: human, HepG2-A16-CD81EGFP cells; read-out: INHIBITION
The gist of the method:
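Uninfected HepG2-A16-CD81EGFP cells, 3 × 10^3 per well, 1536-well, plated on prespotted compound at 10 μM final, parasite-free screening media added to match infected plates; puromycin 10 μM positive, DMSO 0.5% negative; run in parallel with 48 h PbLuc assay at 37 °C, 5% CO2; viability by CellTiter-Glo luminescence, normalized to controls.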
For the compound `CN(C)C(CNC(=O)N(Cc1ccco1)C1CC1)c1cccs1` (stereo unspecified), the cytotoxicity at 10 µM was 3.06%. The figure for `Cc1ccc(-c2nc3c([nH]2)CCNC3C(=O)O)c2cccnc12` (stereo unspecified) is 5%; for `C[C@@H]1CN(c2ccc(C#N)cn2)CC[C@@]1(O)C1CCOCC1` it is -1.5%. Consider `O=C(c1occc1CN1C(=O)Cc2ccccc21)N1CCCCCC1`, for which the cytotoxicity at 10 µM worked out at 4.52%. Regarding `CN(C(=O)Cn1nc(-c2cccs2)ccc1=O)C1CCS(=O)(=O)C1` (stereo unspecified), the cytotoxicity at 10 µM worked out at 7.36%. Under `Cc1ccoc1C(=O)N1C[C@@H](OCC2CC2)[C@H]2OCCC[C@H]21` stands 5.86%; under `c1ccc(CN2CCNCC(Cc3cnccn3)C2)cc1` (stereo unspecified), -8.65%; under `COc1cccc(N2CCN(Cc3cccc(CCN)c3)CC2=O)c1`, -1.42%. For `CN(Cc1cccc(F)c1)Cc1nc2c(cnn2C)c(=O)[nH]1`, the cytotoxicity at 10 µM was -2.8%. The figure for `Cc1cnn(CCC(=O)N2C[C@@H]3CC[C@H]2CN(CC(=O)N(C)C)C3)c1` is -10%; for `CN1CCCC2(CCN(C(=O)Cc3cc4c(cc3Cl)OCCO4)C2)C1=O` (stereo unspecified) it is 10.1%. As to `Cc1ncc(CNC(=O)Nc2cc(C(F)(F)F)c[nH]c2=O)s1`, the cytotoxicity at 10 µM was -10.2%. For the compound `O=C(Oc1ccccc1)N1CCC(CNS(=O)(=O)c2cccnc2)CC1`, the cytotoxicity at 10 µM turned out to be 11.1%. Under `CC(C)C(=O)N1CCC2(CC1)NC(=O)c1ccccc12` stands -0.787%. On to `Cc1nc(NCCSc2ccccn2)c2c(C)noc2n1`, for which the cytotoxicity at 10 µM was found to be 18.8%. As to `O=C(NCc1ccc2c(c1)OCO2)Nc1cccnc1N1CCCC1`, the cytotoxicity at 10 µM is -13.4%. The figure for `NC(=O)NC(=O)CCSCc1cc(F)cc2cccnc12` is 1.88%; for `Cn1ccnc1CN1CCC2(CC1)CCN(c1cncnc1)C2=O` it is -65%; for `Cc1noc(C)c1C(=O)N(C)C(C)c1ccc(S(C)(=O)=O)cc1` (stereo unspecified) it is 4.96%. Under `O=C(O)c1cccn1-c1ccc2c(c1)OCCO2` stands -7.48%; under `O=C(c1cccc(Oc2ccccc2)c1)N1CCCC(O)(CO)CC1` (stereo unspecified), -3.17%.

For the compound `CCS(=O)(=O)CC(=O)NCC1(c2c(F)cccc2F)CCCC1`, the cytotoxicity at 10 µM is -3.32%. Under `Cc1cc(C(F)(F)F)nc(CNC(=O)CCC2CCCCN2C)n1` (stereo unspecified) stands -59%.

Take `Cc1ccc(N2CC[C@@H]3[C@@H]2CCN3Cc2ccsc2)nn1`: the cytotoxicity at 10 µM is -106%.

For the compound `CC(C)c1cc(C(=O)N2CCCC(n3cncn3)C2)n[nH]1` (stereo unspecified), the cytotoxicity at 10 µM was -11.9%. Regarding `Cc1ncsc1CCCn1ccnc1-c1cc2n(n1)CCCNC2`, the cytotoxicity at 10 µM was determined as 3.28%. Turning to `CN(CC(=O)NCc1cccnc1N1CCCCC1)C(=O)c1cccs1`, the cytotoxicity at 10 µM was -14.8%. The figure for `Cc1cc(C(=O)NCC(C)N2CCc3ccccc32)no1` (stereo unspecified) is -8.8%. The figure for `CC(C)n1cc(C(=O)NC2CN3CCC2CC3)c2ccccc21` (stereo unspecified) is -59.7%; for `CN(C)CCNC(=O)c1cc(-c2cnc(N3CCCC3)nc2)cn1C` it is 15.7%. With `Cc1nn(CC(=O)Nc2ccon2)cc1Br`, the cytotoxicity at 10 µM came to 4.95%. The figure for `Cn1ccc(C(=O)NC2CCC23CCN(CC2CCOCC2)CC3)c1` (stereo unspecified) is -149%. Regarding `Cn1cnc2c1C(COCC1CC1)CN(C(=O)c1cscn1)C2` (stereo unspecified), the cytotoxicity at 10 µM was determined as 0.922%. Under `CCc1ccc(S(=O)(=O)N2Cc3c(CN(C)C)nn(C)c3C2)cc1` stands -106%; under `COc1ccc(C)cc1-n1c(COC(C)C)n[nH]c1=O`, 6.42%. As for `CC(C)[C@H]1CN(Cc2ccccn2)C[C@@H]1NC(=O)CCS(C)(=O)=O`, the cytotoxicity at 10 µM is -7.04%.

Turning to `Cc1ccoc1C(=O)N1C[C@H]2CCC[C@@]2(COCc2ccncc2)C1`, the cytotoxicity at 10 µM was found to be 9.56%. For the compound `Fc1ccc(-c2cnc(CN3CCCC3Cn3cccn3)o2)cc1` (stereo unspecified), the cytotoxicity at 10 µM was -7.52%. As to `Cn1cc(C(=O)OCC(N)=O)c(-c2ccc(F)cc2F)n1`, the cytotoxicity at 10 µM is -7.85%. The figure for `O=C(C1CCC1)N1CCC2(CC1)OCCO2` is 4.93%; for `Cc1ccc(C)c(C(NC2CCCC2)c2cccnc2)c1` (stereo unspecified) it is 23.5%; for `CC(=O)N1CCC2(CC1)CNc1c(F)cccc12` it is 4.79%. Take `CC(NCc1cnc(C2CCC2)s1)c1ccc(-n2cccn2)cc1` (stereo unspecified): the cytotoxicity at 10 µM turned out to be 7.67%.

As to `COc1ccc(CN2CC[C@@H]3[C@H]2CCC(=O)N3c2cnn(C)c2)cc1`, the cytotoxicity at 10 µM was found to be 17.4%.

For the compound `CCC(NC(=O)NCc1cccc(N(C)C)n1)c1nccs1` (stereo unspecified), the cytotoxicity at 10 µM worked out at 23.3%. Take `Cn1cccc1C(=O)N1CC[C@H]2[C@@H]1CCC(=O)N2CC1CC1`: the cytotoxicity at 10 µM was -11.1%. Under `CCn1cc(CN2CCN(Cc3cc(C)cc(C)c3)C(=O)C2)cc1C#N` stands 1.72%; under `CN1CC2(CCN(C(=O)c3ccc(=O)n(C)c3)CC2)CC1=O`, -4.46%. Under `Cn1ccnc1CNC(=O)c1cnc(C2CCNCC2)cn1` stands -1.31%; under `Cc1nc(C2CCCN2CC(=O)NCCOc2cccc(F)c2)no1` (stereo unspecified), -16.3%. Take `CCn1c(N)nc2cc(C(=O)NCc3cccc(C)c3C)cnc21`: the cytotoxicity at 10 µM was 19.7%. The figure for `CCN1CCC2(CC1)NC(=O)c1cc(Br)ccc1-n1nnnc12` is 1.47%; for `O=C(CSCc1ccccn1)N(Cc1ccsc1)C1CC1` it is -9.8%; for `CC(=O)N1C[C@@H]2CN(Cc3cccnc3)CCO[C@@H]2C1` it is -0.271%. As for `O=S(=O)(c1ccccc1)N1CCC2(CCCN2CC2CCCC2)C1` (stereo unspecified), the cytotoxicity at 10 µM was 4.4%. The figure for `O=C(CC1CCCC1)N1CCn2cc(Cn3cccn3)nc2C1` is -75.4%. For the compound `COc1cc(N2C[C@H]3CCC[C@@H](CN4CCOCC4)[C@H]3C2)ncn1`, the cytotoxicity at 10 µM was -71.5%. Under `CCc1noc(CC)c1CNC(=O)Nc1cccc([S+](C)[O-])c1` (stereo unspecified) stands 13.4%; under `COc1ccc(C(C)N2CCC(C(=O)N(C)C)CC2)cc1Cl` (stereo unspecified), -52.5%. As for `Fc1cccc(C2(CNC3CCSC3)CCOCC2)c1` (stereo unspecified), the cytotoxicity at 10 µM was -1.86%.

As to `COc1ccc(CNC(=O)NCCc2nc(C)c(C)s2)cn1`, the cytotoxicity at 10 µM is -0.0813%. On to `Cc1cn(-c2ccccc2)nc1NS(=O)(=O)c1cc(C(=O)O)ccc1Cl`, for which the cytotoxicity at 10 µM worked out at 13.1%. `CCC(NC1Cc2ccccc2C1)c1ccc(S(C)(=O)=O)cc1` (stereo unspecified): the cytotoxicity at 10 µM is -2.02%. Under `COc1ccccc1OCc1cc(C(=O)N2[C@H](C)CC[C@@H]2C)n[nH]1` stands -2.01%; under `COc1ccccc1NC(=O)NCCCC(=O)Nc1cn[nH]c1`, -9.55%; under `COCCN1CCCn2cnc(CNC3CCCC3)c2C1`, 4.92%. The figure for `Cc1nccn1C1CCCN(C(=O)c2cccc(S(C)(=O)=O)c2)C1` (stereo unspecified) is -11.6%.

For `CN(C)C(=O)NC1COC2(CCN(C(=O)c3ccc(Cl)cc3)CC2)C1` (stereo unspecified), the cytotoxicity at 10 µM came out at 0.994%. On to `Cn1ccnc1SCCNc1cc(N2CCOCC2)ncn1`, for which the cytotoxicity at 10 µM was 4.91%. The figure for `c1csc(CN2CCC3(CCCN3CC3CC3)CC2)n1` is 8.22%; for `CC(C)n1ccnc1C1CCCN(c2cc(C(=O)NC3CC3)ccn2)C1` (stereo unspecified) it is -0.352%.
